ASAP1 inh: blocks human ASAP1-stimulated Arf1 GTP hydrolysis; inhibition, % at 16.5 µM; Q9ULH1; 360,000 tested, 0.19% active; GDP FP detection; in the data active = inhibition above about 25%;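 also: 0% = vehicle with enzyme and substrate and 100% = no enzyme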
PAFAH1B3 FP inh: inhibitors of human PAFAH1B3. Q15102. recombinant PAFAH1B3, FP-rhodamine probe, fluorescence polarization. inhibition, % at 3.39 µM. 340,000 tested, 0.28% active. AID 492972;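 active = inhibition above the screen-wide average of all tested compounds plus 3 SD, cut at about 25% in these data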;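 also: 0% = enzyme with DMSO only and 100% = wells lacking PAFAH1B3 protein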
Target sequence (Q15102 whole entry, looked up): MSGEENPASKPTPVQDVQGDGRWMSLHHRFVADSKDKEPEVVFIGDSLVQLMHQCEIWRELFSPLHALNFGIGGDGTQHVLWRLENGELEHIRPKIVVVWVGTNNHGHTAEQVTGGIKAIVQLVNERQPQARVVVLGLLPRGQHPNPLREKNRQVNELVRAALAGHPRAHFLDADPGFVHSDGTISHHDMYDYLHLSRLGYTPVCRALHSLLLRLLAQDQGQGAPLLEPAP
PAFAH2 FP inh: inhibitors of human PAFAH2. recombinant PAFAH2, FP-rhodamine activity probe, fluorescence polarization. inhibition, % at 3.39 µM. 340,000 tested, 0.99% active;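 active = inhibition above the mean over all tested compounds plus 3 SD, cut at about 30% in these data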;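 also: inhibitors block probe labeling of enzyme so polarization drops; 0% = enzyme with DMSO and 100% = wells lacking PAFAH2 protein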
PAFAH1B2 inh: PAFAH1B2 (human) inhibition. P68402. recombinant PAFAH1B2, FP-rhodamine activity probe, fluorescence polarization. inhibition, % at 3.39 µM. 340,000 tested, 1.2% active. AID 492953;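 active = inhibition above the mean of all tested compounds plus 3 SD, cut at about 24% in these data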;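 also: 0% = enzyme with DMSO and 100% = wells lacking PAFAH1B2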
Target sequence (P68402 whole entry, looked up): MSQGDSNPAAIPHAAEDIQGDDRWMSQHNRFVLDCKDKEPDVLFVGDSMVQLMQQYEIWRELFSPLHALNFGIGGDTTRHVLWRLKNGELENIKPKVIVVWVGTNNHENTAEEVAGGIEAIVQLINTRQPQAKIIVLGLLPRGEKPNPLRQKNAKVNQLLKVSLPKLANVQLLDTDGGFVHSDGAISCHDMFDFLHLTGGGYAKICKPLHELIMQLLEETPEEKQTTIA
pPAFAH FP inh: pPAFAH (human) enzyme inhibition. Q13093. inhibition, % at 3.39 µM. recombinant pPAFAH, FP-rhodamine probe fluorescence polarization. AID 463082. 330,000 tested, 1.5% active;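 active = inhibition above the mean inhibition across the screen plus 3 SD, cut at about 25% in these data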;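 also: inhibitors block binding of the rhodamine activity-based probe so polarization drops; 0% = enzyme with DMSO and 100% = wells lacking pPAFAH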
ARFGAP1 inhibitor: inhibitors of rat ARFGAP1; inhibition, % at 16.5 µM; 360,000 tested, 0.26% active; Arfgap1-stimulated ARF1 GTP hydrolysis, GDP FP detection;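 active = inhibition above a per-plate limit, mean inhibition of low control wells plus 3 SD, cut at about 25% in these data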;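 also: 0% = DMSO wells with enzyme and 100% = wells lacking Arfgap1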
Target sequence (Q62848 1-136 limits assumed): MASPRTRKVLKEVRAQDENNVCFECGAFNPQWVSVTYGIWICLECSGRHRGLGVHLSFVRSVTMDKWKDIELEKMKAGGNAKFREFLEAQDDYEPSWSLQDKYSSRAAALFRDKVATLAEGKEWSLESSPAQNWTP
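Material – truncated rat Arfgap1 GAP domain · Buffer or medium – HEPES-based buffer, pH 7.5 · Reagent – human ARF1(Δ1-17)-GTP substrate · Dosing – 16.5 µM single point, 1.26% DMSO · Schedule – GTP hydrolysis reaction 2 h at 25 °C · Technique – GDP detection by fluorescence polarization · Benchmarks – No-Arfgap1 wells (100%) versus DMSO full-reaction wells (0%) · Repeats – single replicate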
ASAP1 inh confirm: ASAP1 inhibition confirmed; 620 tested, 37% active; shares compounds with ASAP1 inh; inhibition, % at 16.5 µM; ASAP1-stimulated Arf1 GTPase, GDP fluorescence polarization;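 active = mean inhibition over triplicates exceeds the hit threshold derived for the earlier primary screening run, cut at about 25% in these data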
Starred values were filed as active, the others as inactive; nt = no result given. The list is not random: actives were taken first. Their share in the collection is about 2.8%.

SMILES	ASAP1 inh	PAFAH1B3 FP inh	PAFAH2 FP inh	PAFAH1B2 inh	pPAFAH FP inh	ARFGAP1 inhibitor	ASAP1 inh confirm
COCCNC(=O)C1(C)CCCN(Cc2ccc(OCc3ccccc3)cc2)C1 (centres undefined)	10	nt	nt	nt	nt	1	nt
Cc1cc(/C=N/NC(=O)Cn2c3ccccc3c(=O)c3ccccc32)c(C)n1-c1ccccc1	25*	-11	-21	-4	11	20	7
COc1ccc(C2Nc3ccccc3C(=O)N2NS(C)(=O)=O)cc1 (centres undefined)	-8	8	3	-2	3	5	nt
Cc1c(C#N)c(N)nc2c3c(sc12)NC(=O)CC3c1ccc(Cl)cc1 (centres undefined)	4	3	2	6	7	10	nt
Cc1ccc(S(=O)(=O)N(CC2CO2)c2cc(Cl)ccc2Cl)cc1 (centres undefined)	28*	8	3	2	5	10	1
COc1ccc(C(C[N+](=O)[O-])c2c(C)[nH]n(-c3ccccc3)c2=O)cc1 (centres undefined)	30*	5	1	9	-1	25*	14
O=C1/C(=C\c2cc(Cl)c(O)c(Cl)c2)SC(=S)N1Cc1ccccc1	7	-72	-78	-45	nt	13	nt
Cc1cc(N=Cc2c(O)n(-c3ccc4c(c3)OCO4)c(=O)c3ccccc23)ccn1	39*	3	-6	-3	1	-8	50*
COc1ccc(C(CNC(=O)c2ccc(OCc3csc(C)n3)cc2)N2CCCC2)cc1 (centres undefined)	2	nt	nt	nt	nt	14	nt
Cc1cc(NC(=O)C2CCN(C(=O)c3ccco3)CC2)ccc1Br	30*	1	-3	5	7	3	1
CCN(C[C@H]1N[C@@](CC)(C(=O)OC)[C@H]2C(=O)N(Cc3ccccc3)C(=O)[C@@H]12)C(=O)c1ccc(C)cc1	6	9	1	10	3	4	nt
N#CC1=C(c2ccc(-c3ccccc3)cc2)COC1=O	29*	2	2	2	26*	4	41*
COc1ccc2nc(NC(=O)c3cccc(N4C(=O)CCC4=O)c3)sc2c1	26*	7	8	1	-1	-2	9
O=C(Nc1ccc(Cl)c(Cl)c1)Nc1ccc(N2CCCC2)c(S(=O)(=O)Nc2ccccc2Cl)c1	20	-7	-84	4	11	21	nt
CN(C(=O)COc1ccc2ccc(=O)oc2c1)C1CCS(=O)(=O)C1 (centres undefined)	28*	0	4	1	0	5	6
Cc1ccccc1NC(=O)c1cccc(N2C(=O)C3C4CC(C(Br)C4Br)C3C2=O)c1 (centres undefined)	28*	-3	2	7	nt	8	6
Cc1cnc(C(=O)OCC(=O)Nc2cc(S(=O)(=O)N3CCCCC3)ccc2Cl)cn1	17	3	-3	5	-5	5	nt
Cc1ccc(S(=O)(=O)NCCNc2ccc([N+](=O)[O-])cc2)cc1	29*	11	4	14	3	-2	1
COc1cc(/C=C/C(=O)Nc2cc(C(F)(F)F)ccc2Cl)cc(OC)c1OC	25*	-5	-3	-3	6	2	14
COC1=CC(=O)c2nc(Cl)ccc2C1=O	38*	nt	nt	nt	nt	9	17
O=C(NNC(=O)c1ccccc1F)c1ccc(S(=O)(=O)N2CCCC2)cc1	-1	9	-2	4	1	-4	nt
CC(C)(C)C(=O)Nc1nnc(SCC(=O)NC2CCCC2)s1	-3	-1	-3	0	0	0	nt
Cn1cccc1Cc1nnc(SCC(=O)N2CCOCC2)n1-c1ccc(F)cc1	25*	4	7	9	10	9	1
CN(C)CCCN1c2ccccc2Sc2ccc(C(F)(F)F)cc21	12	11	-12	8	11	3	nt
COc1ccc(Cl)cc1NC(=O)CCS(=O)(=O)c1ccc(C)cc1	-2	-2	0	3	-3	-6	nt
SMILES	ASAP1 inh	PAFAH1B3 FP inh	PAFAH2 FP inh	PAFAH1B2 inh	pPAFAH FP inh	ARFGAP1 inhibitor	ASAP1 inh confirm
Cc1ccc(C(=O)O/N=C/c2c(C)nn(C)c2Cl)cc1	27*	5	7	-2	2	4	0
O=C(NCc1ccncc1)c1ccccc1Nc1ccc(SC(F)F)cc1	28*	0	-13	2	14	2	15
CC1(C)CC[C@]2(C(=O)n3ccnc3)CC[C@]3(C)[C@H](C(=O)C=C4[C@@]5(C)C=C(C#N)C(=O)C(C)(C)[C@@H]5CC[C@]43C)[C@@H]2C1	1	3	14	9	nt	4	nt
Cc1ccc(N2C(=O)c3ccccc3C2C(=O)c2cc(C)ccc2O)cc1 (centres undefined)	7	-8	-5	-3	13	-2	nt
O=C(CSc1ccccc1)N1CCN(C(=O)c2ccco2)CC1	6	4	5	5	5	-2	nt
N#Cc1cccc(NC(=O)CSc2ccc3c4c(cccc24)C(=O)c2ccccc2-3)c1	100*	27*	36*	30*	23	24	111*
Cc1ccsc1C(=O)N1CCC1(C)C(=O)NCc1cccnc1 (centres undefined)	-7	nt	nt	nt	nt	5	nt
CCN(CC)C(=O)C1=C(C)N(Cc2ccc(OC)cc2)C(=O)C(CC(=O)NCc2cccs2)C1 (centres undefined)	7	nt	nt	nt	nt	-5	nt
Cc1c(C(=O)NCc2ccc(Cl)c(Cl)c2)sc(=O)n1Cc1cccc(F)c1	25*	nt	nt	nt	nt	2	14
Nn1c(-c2ccccc2)cc(-c2ccccc2)cc1=O	9	-1	7	2	5	-2	nt
COc1ccc(/C=N/NC(=O)c2cc(-c3ccc4c(c3)OCO4)n[nH]2)cc1OC	26*	-13	-21	1	-1	20	34*
COc1ccc(-n2c(SCC(=O)Nc3ccc(NC(C)=O)cc3)nc3ccccc3c2=O)cc1	27*	-7	0	4	5	10	4
CC1=C(C(=O)N(C(C)C)C(C)C)CC(CC(=O)NC2CCCCC2)C(=O)N1Cc1ccc(C(C)(C)C)cc1 (centres undefined)	-12	nt	nt	nt	nt	-9	nt
COc1cc(NC(=O)Cc2ccccc2)ccc1NC(=O)Cc1ccccc1	30*	2	4	1	2	8	3
C[C@H](CO)N1C[C@H](C)[C@@H](CN(C)C(=O)Nc2ccc(C(F)(F)F)cc2)Oc2ccc(NS(=O)(=O)c3cccs3)cc2C1=O	5	5	10	2	13	13	nt
O=C(Nc1cccc(CNCCc2c[nH]c3ccccc23)c1)c1ccccc1Cl	29*	7	0	4	5	3	7
O=C(COC(=O)c1ccc(Cl)nc1)Nc1ccc2ccccc2c1	-7	2	26	-2	nt	6	nt
O=C(NCCc1ccccc1)c1ccc(=O)oc1	-7	-5	7	4	-5	8	nt
CCN(C[C@H]1N[C@@](C)(C(=O)OC)[C@H]2C(=O)N(C)C(=O)[C@@H]12)S(=O)(=O)c1ccc(C)cc1	5	6	6	9	-1	14	nt

Compound activity from PubChem.
